Reference: ChEMBL document CHEMBL4038309, “Design and Synthesis of Chlorinated and Fluorinated 7-Azaindenoisoquinolines as Potent Cytotoxic Anticancer Agents That Inhibit Topoisomerase I” (J Med Chem, 2017)
The source made the active and inactive calls. No cut-off for these calls is given here.

Legend:
PBMC = assay: Induction of DNA damage in human PBMC assessed as gamma-H2AX foci formation at 0.1 to 1 uM after 2 hrs by confocal microscopy; assay type: cell-based
CCRF-CEM = assay: Induction of DNA damage in human CCRF-CEM cells assessed as gamma-H2AX foci formation at 0.1 to 1 uM after 2 hrs by confocal microscopy; assay type: functional, cell-based
MCF7 = assay: Antiproliferative activity against human MCF7 cells assessed as growth inhibition; assay type: functional
How it was run: (§1)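 NCI-60 screen: single-dose pre-screen at 10 μM, then five concentrations from 0.01 to 100 μM. Values beyond the tested range are recorded as 0.01 or 100 μM.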

Danio rerio [1] = organism: Danio rerio; assay: Toxicity in zebrafish embryo assessed as increase in bent tail at 0.1 uM preincubated for 1 hr measured after 24 to 120 hrs; details: in vivo
How it was run: (§2)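 Wild-type AB zebrafish embryos, 4 clutch replicates of 40 embryos each, held at 28 °C through 120 hpf. Exposed in Petri dishes to 10, 1, 0.1 or 0.01 μM compound in filtered fish water with 0.1% DMSO. Water-only and DMSO controls included. Mortality, hatching and gross malformations observed.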

[2] = Toxicity in zebrafish embryo assessed as survival at 0.1 uM preincubated for 1 hr measured after 48 hrs (reference value: 84.4 +/- 8.5%); parameters: species or system Danio rerio; details: zebrafish embryos
[3] = Toxicity in zebrafish embryo assessed as survival at 0.1 uM preincubated for 1 hr measured after 120 hrs (reference value: 82.5 +/- 8.4%); parameters: species or system Danio rerio; details: zebrafish embryos
[4] = Toxicity in zebrafish embryo assessed as survival at 0.01 uM preincubated for 1 hr measured after 48 hrs (reference value: 84.4 +/- 8.5%); parameters: species or system Danio rerio; details: zebrafish embryos
Danio rerio [5] = organism: Danio rerio; assay: Toxicity in zebrafish embryo assessed as hatching rate at 0.1 uM preincubated for 1 hr measured after 24 to 120 hrs; details: in vivo; how it was run: as §2
[6] = Toxicity in zebrafish embryo assessed as survival at 0.01 uM preincubated for 1 hr measured after 96 hrs (reference value: 82.5 +/- 8.4%); parameters: species or system Danio rerio; details: zebrafish embryos
[7] = Toxicity in zebrafish embryo assessed as survival at 0.01 uM preincubated for 1 hr measured after 72 hrs (reference value: 82.5 +/- 8.4%); parameters: species or system Danio rerio; details: zebrafish embryos
UACC-62 = assay: Antiproliferative activity against human UACC62 cells assessed as growth inhibition; assay type: functional; how it was run: as §1
OVCAR-3 = assay: Antiproliferative activity against human OVCAR3 cells assessed as growth inhibition; assay type: functional; how it was run: as §1
[8] = Toxicity in zebrafish embryo assessed as survival at 1 uM preincubated for 1 hr measured after 24 hrs (reference value: 86.2 +/- 8.5%); parameters: species or system Danio rerio; details: zebrafish embryos
[9] = Toxicity in zebrafish embryo assessed as survival at 0.01 uM preincubated for 1 hr measured after 120 hrs (reference value: 82.5 +/- 8.4%); parameters: species or system Danio rerio; details: zebrafish embryos
[10] = target: T1, DNA topoisomerase 1 (Homo sapiens) (UniProt P11387); assay: Inhibition of recombinant Top1 (unknown origin) assessed as Top 1 mediated DNA cleavage using 3'-[32P]-labeled 117 bp DNA as substrate at 0.1 to 100 uM after 20 mins by PAGE analysis
T1 sequence (whole entry): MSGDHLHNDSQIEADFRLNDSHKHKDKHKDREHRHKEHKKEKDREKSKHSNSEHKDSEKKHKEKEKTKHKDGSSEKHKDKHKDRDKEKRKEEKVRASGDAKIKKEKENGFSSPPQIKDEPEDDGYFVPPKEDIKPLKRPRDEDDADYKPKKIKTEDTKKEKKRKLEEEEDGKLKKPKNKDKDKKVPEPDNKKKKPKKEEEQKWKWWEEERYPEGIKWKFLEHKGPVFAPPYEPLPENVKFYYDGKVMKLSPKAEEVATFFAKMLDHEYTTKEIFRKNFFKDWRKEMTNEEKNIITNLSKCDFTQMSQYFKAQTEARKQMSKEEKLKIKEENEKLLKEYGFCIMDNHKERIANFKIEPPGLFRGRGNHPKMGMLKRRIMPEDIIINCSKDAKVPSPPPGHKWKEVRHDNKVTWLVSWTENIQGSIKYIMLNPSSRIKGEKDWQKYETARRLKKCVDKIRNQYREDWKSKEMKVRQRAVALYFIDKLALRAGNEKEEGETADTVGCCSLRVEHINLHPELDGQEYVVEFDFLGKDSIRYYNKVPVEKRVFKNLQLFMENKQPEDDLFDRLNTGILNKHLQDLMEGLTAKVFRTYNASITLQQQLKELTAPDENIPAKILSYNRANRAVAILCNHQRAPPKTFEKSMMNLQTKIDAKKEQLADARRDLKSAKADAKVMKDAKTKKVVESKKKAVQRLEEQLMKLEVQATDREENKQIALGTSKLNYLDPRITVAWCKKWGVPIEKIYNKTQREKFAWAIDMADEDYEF
How it was run: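 About 2 nM 3'-[32P]-labeled DNA with recombinant Top1 in 10 mM Tris-HCl pH 7.5, 50 mM KCl, 5 mM MgCl2, 0.1 mM EDTA, 15 μg/mL BSA, 25 °C, 20 min. Compound at 0.1, 1, 10 and 100 μM. Stopped with 0.5% SDS and formamide dye, then run on 20% denaturing PAGE with phosphorimaging.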

HCT-116 = assay: Antiproliferative activity against human HCT116 cells assessed as growth inhibition; assay type: functional; how it was run: as §1
[11] = Toxicity in zebrafish embryo assessed as survival at 1 uM preincubated for 1 hr measured after 96 hrs (reference value: 82.5 +/- 8.4%); parameters: species or system Danio rerio; details: zebrafish embryos
Danio rerio [12] = assay: Toxicity in zebrafish embryo assessed as increase in yolk sac edema at 0.1 uM preincubated for 1 hr measured after 24 to 120 hrs; details: in vivo; how it was run: as §2
SF-539 = assay: Antiproliferative activity against human SF539 cells assessed as growth inhibition; assay type: functional; how it was run: as §1
[13] = Toxicity in zebrafish embryo assessed as survival at 10 uM preincubated for 1 hr measured after 24 to 120 hrs (reference value: 82.5 to 86.2%); parameters: species or system Danio rerio; details: zebrafish embryos
DU-145 = assay: Antiproliferative activity against human DU145 cells assessed as growth inhibition; assay type: functional; how it was run: as §1
HOP-62 = assay: Antiproliferative activity against human HOP62 cells assessed as growth inhibition; assay type: functional; how it was run: as §1
[14] = Toxicity in zebrafish embryo assessed as survival at 0.01 uM preincubated for 1 hr measured after 24 hrs (reference value: 86.2 +/- 8.5%); parameters: species or system Danio rerio; details: zebrafish embryos
[15] = Toxicity in zebrafish embryo assessed as survival at 1 uM preincubated for 1 hr measured after 48 hrs (reference value: 84.4 +/- 8.5%); parameters: species or system Danio rerio; details: zebrafish embryos
[16] = Toxicity in zebrafish embryo assessed as survival at 0.1 uM preincubated for 1 hr measured after 96 hrs (reference value: 82.5 +/- 8.4%); parameters: species or system Danio rerio; details: zebrafish embryos
[17] = Toxicity in zebrafish embryo assessed as survival at 1 uM preincubated for 1 hr measured after 120 hrs (reference value: 82.5 +/- 8.4%); parameters: species or system Danio rerio; details: zebrafish embryos
[18] = Toxicity in zebrafish embryo assessed as survival at 1 uM preincubated for 1 hr measured after 72 hrs (reference value: 82.5 +/- 8.4%); parameters: species or system Danio rerio; details: zebrafish embryos
[19] = Toxicity in zebrafish embryo assessed as survival at 0.1 uM preincubated for 1 hr measured after 72 hrs (reference value: 82.5 +/- 8.4%); parameters: species or system Danio rerio; details: zebrafish embryos
[20] = Toxicity in zebrafish embryo assessed as survival at 0.1 uM preincubated for 1 hr measured after 24 hrs (reference value: 86.2 +/- 8.5%); parameters: species or system Danio rerio; details: zebrafish embryos
[21] = target: T2, Tyrosyl-DNA phosphodiesterase 2 (Homo sapiens, UniProt O95551); assay: Inhibition of recombinant human TDP2 using 3'-labeled alpha-[32P]-cordycepin as substrate after 15 mins
T2 sequence (O95551 whole entry): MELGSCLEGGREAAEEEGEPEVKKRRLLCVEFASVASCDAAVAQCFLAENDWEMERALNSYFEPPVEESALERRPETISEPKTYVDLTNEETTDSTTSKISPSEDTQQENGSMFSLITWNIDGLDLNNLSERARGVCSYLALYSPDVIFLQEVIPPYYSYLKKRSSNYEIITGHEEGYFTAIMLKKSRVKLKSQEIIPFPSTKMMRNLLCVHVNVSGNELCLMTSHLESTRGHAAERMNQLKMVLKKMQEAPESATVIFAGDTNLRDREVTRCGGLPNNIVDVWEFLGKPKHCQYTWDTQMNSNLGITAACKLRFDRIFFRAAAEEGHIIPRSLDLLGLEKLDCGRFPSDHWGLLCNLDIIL

SN12C = assay: Antiproliferative activity against human SN12C cells assessed as growth inhibition; assay type: functional; how it was run: as §1

Compound	Activity (PBMC)	Activity (CCRF-CEM)	GI50 (MCF7) [nM]	GI50 (UACC-62) [nM]	GI50 (OVCAR-3) [nM]	Top1-mediated DNA cleavage activity (active/not active) [10]	GI50 (HCT-116) [nM]	GI50 (SF-539) [nM]	GI50 (DU-145) [nM]	GI50 (HOP-62) [nM]	further results
COc1cc2c3c(n(CCCNCCO)c(=O)c2cc1OC)-c1cc2c(cc1C3=O)OCO2 [LMP-744]	Non-Toxic	Active									
CC[C@@]1(O)C(=O)OCc2c1cc1n(c2=O)Cc2cc3ccccc3nc2-1 [CAMPTOTHECIN]	Non-Toxic	Active	13								
COc1cnc2c(c1)C(=O)c1c-2n(CCCn2ccnc2)c(=O)c2cc(Cl)ccc12			< 10	28	120	Active	14	38	43	20	Activity (Danio rerio [1]): Non-Toxic; survival at 48 h, 0.1 µM [2]: 54.4%; survival at 120 h, 0.1 µM [3]: 50.6%; survival at 48 h, 0.01 µM [4]: 65.6%; Activity (Danio rerio [5]): Non-Toxic; survival at 96 h, 0.01 µM [6]: 61.8%; survival at 72 h, 0.01 µM [7]: 63.1%; survival at 24 h, 1 µM [8]: 10.6%; survival at 120 h, 0.01 µM [9]: 61.9%; survival at 96 h, 1 µM [11]: 1.2%; Activity (Danio rerio [12]): Non-Toxic; survival at 10 µM [13]: 0%; survival at 24 h, 0.01 µM [14]: 67.5%; survival at 48 h, 1 µM [15]: 1.2%; survival at 96 h, 0.1 µM [16]: 50.6%; survival at 120 h, 1 µM [17]: 1.2%; survival at 72 h, 1 µM [18]: 1.2%; survival at 72 h, 0.1 µM [19]: 51.9%; survival at 24 h, 0.1 µM [20]: 55.6%
CCNCCCn1c2c(c3ccc(Cl)cc3c1=O)C(=O)c1cc(OC)cnc1-2			< 10	532	2130	Active	203	506	208	122	IC50 [21]: > 111000 nM; GI50 (SN12C): 675 nM
COc1cnc2c(c1)C(=O)c1c-2n(CCCN2CCC(O)CC2)c(=O)c2cc(Cl)ccc12	Non-Toxic	Active	42	190	1420	Active	98	430	270	94	
